pIC50: −log10 of the molar value. Activity calls are given as the source filed them.
Key:
Glutamate NMDA receptor = assay: Displacement of [3H]CGP-39653 from rat brain NMDA receptor
In short: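 Competitive displacement of [3H]CGP-39653 at the NMDA recognition site, using rat whole-brain membranes.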

Plasma [1] = assay: Biodistribution in Sprague-Dawley rat plasma at 30 mg/kg, po after 0.5 hrs; type: ADME, organism-based; parameters: dose 30 mg/kg, route oral; conditions: in vivo
In short: (§1)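 Male Sprague-Dawley rats given [14C]-labelled compound by oral gavage (parent at 30 mg/kg, prodrug at 10 mg/kg). Blood, plasma and brain taken at 0.167, 0.5, 1, 4, 8 and 24 h (n = 3 rats/time point). Total radioactivity measured in each matrix. Metabolite profiles from HPLC with in-line radioactivity detection.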

[2] = Half life in Sprague-Dawley rat at 30 mg/kg, po; type: ADME, organism-based; parameters: dose 30 mg/kg, route oral; conditions: in vivo
In short: (§2)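 Male Sprague-Dawley rats fasted about 16 h, then dosed by oral gavage at 30 mg/kg as a suspension in 2% Tween-80/0.5% methylcellulose in water. Plasma sampled at 0–6 h (n = 2–3 per time point) and stabilized with acetic acid and KF. Samples acidified, extracted into n-butanol, and analysed by LC-MS.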

Brain [3] = assay: Biodistribution in Sprague-Dawley rat brain at 30 mg/kg, po after 0.167 hrs; type: ADME, organism-based; parameters: dose 30 mg/kg, route oral; conditions: in vivo; in short: as §1
Plasma [4] = assay: Biodistribution in Sprague-Dawley rat plasma at 10 mg/kg, po after 0.167 hrs; conditions: in vivo
[5] = AUC (0 to 4 hrs) in Sprague-Dawley rat at 30 mg/kg, po; type: ADME, organism-based; parameters: time < 4 hr, dose 30 mg/kg, route oral; conditions: plasma
In short: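 Male Sprague-Dawley rats given a single oral gavage dose, suspended in 2% Tween-80/0.5% methylcellulose in sterile water at 1 mL/kg. Plasma sampled at 0, 0.25, 0.5, 1, 2, 4 and 6 h; n = 2 at 0, 2, 4, 6 h and n = 3 at 0.25, 0.5, 1 h. Samples were stabilized with acetic acid/KF, acidified, extracted into n-butanol and quantified by LC/MS.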

[6] = AUC (0 to last) in Sprague-Dawley rat at 30 mg/kg, po; conditions: plasma
Blood [7] = assay: Biodistribution in Sprague-Dawley rat blood at 10 mg/kg, po after 0.167 hrs; conditions: in vivo
Rattus norvegicus [8] = species: Rattus norvegicus; assay: Antinociceptive activity in Sprague-Dawley rat assessed as reversal of PGE2-induced thermal hypersensitivity after 0.5 hrs; type: functional
In short: (§3)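 Male Sprague-Dawley rats (200-250 g) fasted ~16 h and dosed orally in 2% Tween-80/0.5% methylcellulose (1 mL/kg) 0.5-48 h before intradermal PGE2 (0.1 mg in 50 µL). Tail-withdrawal latency was read 30 min later in water at 34-58 °C, with a 20 s cutoff. T10 from each rat's temperature-effect curve; within-subjects repeated-measures ANOVA, p < 0.05.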

Blood [9] = assay: Biodistribution in Sprague-Dawley rat blood at 30 mg/kg, po after 0.5 hrs; type: ADME, organism-based; parameters: dose 30 mg/kg, route oral; conditions: in vivo; in short: as §1
[10] = molecular target: T1, Glycine receptor subunit alpha-1 (Rattus norvegicus) (UniProt P07727); assay: Displacement of [3H]glycine from rat brain strychnine sensitive glycine receptor at 100 uM
T1 sequence (whole entry): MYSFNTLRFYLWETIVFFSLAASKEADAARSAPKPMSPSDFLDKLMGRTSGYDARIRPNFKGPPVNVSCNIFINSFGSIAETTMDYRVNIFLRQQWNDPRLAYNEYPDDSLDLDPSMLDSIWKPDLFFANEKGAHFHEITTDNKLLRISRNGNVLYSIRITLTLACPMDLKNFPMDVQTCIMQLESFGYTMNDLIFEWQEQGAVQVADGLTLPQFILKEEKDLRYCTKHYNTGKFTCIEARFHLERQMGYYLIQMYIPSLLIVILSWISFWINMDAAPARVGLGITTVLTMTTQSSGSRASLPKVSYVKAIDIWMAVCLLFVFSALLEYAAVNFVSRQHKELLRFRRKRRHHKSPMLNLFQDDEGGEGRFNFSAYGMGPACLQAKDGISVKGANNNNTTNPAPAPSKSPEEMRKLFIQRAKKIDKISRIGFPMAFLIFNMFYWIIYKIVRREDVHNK
In short: (§4)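 Inhibition of radioligand binding at 100 µM. [3H]glycine with rat whole-brain membranes, [3H]kainate with rat frontal cortex membranes, and [3H]AMPA with rat forebrain membranes.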

[11] = Tmax in Sprague-Dawley rat at 30 mg/kg, po; type: ADME, organism-based; parameters: dose 30 mg/kg, route oral; conditions: in vivo; in short: as §2
Brain [12] = assay: Biodistribution in Sprague-Dawley rat brain at 30 mg/kg, po after 0.5 hrs; type: ADME, organism-based; parameters: dose 30 mg/kg, route oral; conditions: in vivo; in short: as §1
Rattus norvegicus [13] = species: Rattus norvegicus; assay: Displacement of [3H]kainic acid from kainate receptor in rat frontal cortex at 100 uM; type: tissue-based; in short: as §4
[14] = Cmax in Sprague-Dawley rat at 30 mg/kg, po; type: ADME, organism-based; parameters: dose 30 mg/kg, route oral; conditions: in vivo; in short: as §2
Rattus norvegicus [15] = species: Rattus norvegicus; assay: Displacement of [3H]AMPA from AMPA receptor in rat forebrain membrane at 100 uM; type: cell membranes; in short: as §4
Rattus norvegicus [16] = assay: Antinociceptive activity in Sprague-Dawley rat assessed as reversal of PGE2-induced thermal hypersensitivity at 100 mg/kg after 0.5 hrs; type: functional, organism-based; parameters: dose 100 mg/kg; in short: as §3

pIC50 (Glutamate NMDA receptor): 7.64
Drug uptake (Plasma [1]): 98%
half-life [2]: 78 min
Drug uptake (Brain [3]): 88%
Drug uptake (Plasma [4]): 88%
AUC(0-t) at 4 h [5]: 342 ng·h/mL
AUC(0-last) [6]: 342 ng·h/mL
Drug uptake (Blood [7]): 88%
Drug uptake (Blood [9]): 98%
Activity [10]: 33%
Tmax [11]: 30 min
Activity (Brain [12]): 98%
Activity (Rattus norvegicus [13]): 6%
Cmax [14]: 218 ng/mL
Activity (Rattus norvegicus [15]): 17%
Structure (SMILES): O=c1c2c(c1=O)N(CCP(=O)(O)O)CCCN2 [PERZINFOTEL]
ED50 (Rattus norvegicus [8]): 35 mg/kg
Activity (Rattus norvegicus [16]): Active

Reference: ChEMBL document CHEMBL1143386, “Prodrugs of perzinfotel with improved oral bioavailability” (J Med Chem, 2009)
